These results are taken from ChEMBL document CHEMBL1781932 (J Med Chem, 2011).

In brackets after ≈: the same amount, converted by molar mass.

Assay type in all cases: functional
Experiment [1] deals with Staphylococcus aureus. The experiment is described as follows: Antimicrobial activity against tetracycline-susceptible Staphylococcus aureus isolate 101 by CLSI dilution method.
Experiment [2] relates to Staphylococcus aureus. The experiment is described as follows: Antimicrobial activity against methicillin-, tetracycline-resistant Staphylococcus aureus isolate 161 harboring tetM gene by CLSI dilution method.
In experiment [3] the test system is Staphylococcus aureus. Kind of experiment: Antimicrobial activity against tetracycline-resistant Staphylococcus aureus isolate 158 harboring tetK gene by CLSI dilution method.
Experiment [4] deals with Enterococcus faecalis. The experiment is described as follows: Antimicrobial activity against tetracycline-susceptible Enterococcus faecalis isolate 103 by CLSI dilution method. The essentials:
(§1)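 Broth microdilution per CLSI in fresh cation-adjusted Mueller Hinton broth, kept at 4 °C before testing, with defibrinated horse blood added as appropriate. Strains were from ATCC. MIC in µg/mL. Runs were accepted when comparator antibiotics against ATCC quality-control strains fell within recommended ranges.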

Experiment [5] has as its system Enterococcus faecalis. Kind of experiment: Antimicrobial activity against tetracycline-resistant Enterococcus faecalis isolate 159 harboring […] gene by CLSI dilution method.
The subject of experiment [6] is Streptococcus pneumoniae. The experiment is described as follows: Antimicrobial activity against tetracycline-susceptible Streptococcus pneumoniae isolate 106 by CLSI dilution method. The essentials: as §1
Experiment [7] deals with Streptococcus pneumoniae. The experiment is described as follows: Antimicrobial activity against tetracycline-resistant Streptococcus pneumoniae isolate 160 harboring tetM gene by CLSI dilution method.
Experiment [8] deals with Escherichia coli. Kind of experiment: Antimicrobial activity against tetracycline-susceptible Escherichia coli isolate 107 by CLSI dilution method. The method, boiled down: as §1
For experiment [9], the system named is Escherichia coli. The experiment is described as follows: Antimicrobial activity against tetracycline-resistant Escherichia coli isolate 155 harboring tetA gene by CLSI dilution method.
The next experiment deals with Acinetobacter baumannii. Kind of experiment: Antimicrobial activity against tetracycline-susceptible Acinetobacter baumannii isolate 110 by CLSI dilution method. The method, boiled down:
as §1

The subject of another experiment is Pseudomonas aeruginosa. Kind of experiment: Antimicrobial activity against tetracycline-susceptible Pseudomonas aeruginosa isolate 111 by CLSI dilution method. The method, boiled down: as §1
The subject of another experiment is Enterobacter cloacae. The experiment is described as follows: Antimicrobial activity against tetracycline-susceptible Enterobacter cloacae isolate 108 by CLSI dilution method. The method, boiled down: as §1
Experiment [10] deals with Klebsiella pneumoniae. The experiment is described as follows: Antimicrobial activity against tetracycline-susceptible Klebsiella pneumoniae isolate 109 by CLSI dilution method. The essentials: as §1
The subject of experiment [11] is Klebsiella pneumoniae. The experiment is described as follows: Antimicrobial activity against tetracycline-resistant Klebsiella pneumoniae isolate 153 harboring tetA gene by CLSI dilution method.

Consider `COCCNCc1ccc2c(N(C)C)c3c(c(O)c2c1)C(=O)C1=C(O)[C@]2(O)C(=O)C(C(N)=O)=C(O)[C@@H](N(C)C)[C@@H]2C[C@@H]1C3`, for which the MIC with Staphylococcus aureus [1] was 0.5 µg/mL (≈ 0.841 µM); against Staphylococcus aureus [2] it was 8 µg/mL (≈ 13.5 µM); against Staphylococcus aureus [3] it was 0.5 µg/mL (≈ 0.841 µM); with Enterococcus faecalis [4], 1 µg/mL (≈ 1.68 µM); with Enterococcus faecalis [5], 8 µg/mL (≈ 13.5 µM); against Streptococcus pneumoniae [6] it was 0.0625 µg/mL (≈ 0.105 µM). Further, the MIC was 1 µg/mL (≈ 1.68 µM) against Streptococcus pneumoniae [7]; 4 µg/mL (≈ 6.73 µM) against Escherichia coli [8]; 32 µg/mL (≈ 53.8 µM) against Escherichia coli [9]; 2 µg/mL (≈ 3.36 µM) in the experiment on Acinetobacter baumannii; above 32 µg/mL in the experiment on Pseudomonas aeruginosa; 16 µg/mL (≈ 26.9 µM) in the experiment on Enterobacter cloacae. In addition, the MIC stood at 16 µg/mL (≈ 26.9 µM) against Klebsiella pneumoniae [10] and 32 µg/mL (≈ 53.8 µM) against Klebsiella pneumoniae [11].
`CN(C)[C@@H]1C(O)=C(C(N)=O)C(=O)[C@@]2(O)C(O)=C3C(=O)c4c(cc5ccc(F)cc5c4O)C[C@H]3C[C@@H]12`: the MIC against Staphylococcus aureus [1] came out at 0.5 µg/mL (≈ 1.04 µM); in the experiment on Staphylococcus aureus [2], 0.5 µg/mL (≈ 1.04 µM); in the experiment on Staphylococcus aureus [3] it was 0.25 µg/mL (≈ 0.518 µM); in the experiment with Enterococcus faecalis [4] it was 0.25 µg/mL (≈ 0.518 µM); in the experiment with Enterococcus faecalis [5], 0.5 µg/mL (≈ 1.04 µM); in the experiment on Streptococcus pneumoniae [6] it was 2 µg/mL (≈ 4.15 µM). The MIC against Streptococcus pneumoniae [7] was 8 µg/mL (≈ 16.6 µM); against Escherichia coli [8], 16 µg/mL (≈ 33.2 µM); against Escherichia coli [9], above 32 µg/mL; with Acinetobacter baumannii, 4 µg/mL (≈ 8.29 µM); in the experiment on Pseudomonas aeruginosa, above 32 µg/mL; against Enterobacter cloacae, above 32 µg/mL. Besides, the minimum inhibitory concentration (MIC) with Klebsiella pneumoniae [10] and in the experiment on Klebsiella pneumoniae [11] was above 32 µg/mL in each case.
`CN(C)c1c2c(c(O)c3cc(F)ccc13)C(=O)C1=C(O)[C@]3(O)C(=O)C(C(N)=O)=C(O)[C@@H](N(C)C)[C@@H]3C[C@@H]1C2`: the minimum inhibitory concentration (MIC) against Staphylococcus aureus [1] amounted to 0.25 µg/mL (≈ 0.476 µM); in the experiment on Staphylococcus aureus [2] it was 1 µg/mL (≈ 1.9 µM); with Staphylococcus aureus [3] it was 0.125 µg/mL (≈ 0.238 µM); in the experiment on Enterococcus faecalis [4] it was 0.25 µg/mL (≈ 0.476 µM); in the experiment on Enterococcus faecalis [5] it was 0.25 µg/mL (≈ 0.476 µM); in the experiment with Streptococcus pneumoniae [6], 2 µg/mL (≈ 3.81 µM). The MIC in the experiment on Streptococcus pneumoniae [7] was 4 µg/mL (≈ 7.61 µM); in the experiment with Escherichia coli [8] it was above 32 µg/mL; in the experiment with Escherichia coli [9], above 32 µg/mL; with Acinetobacter baumannii, 16 µg/mL (≈ 30.4 µM); against Pseudomonas aeruginosa it was above 32 µg/mL; in the experiment on Enterobacter cloacae, above 32 µg/mL. Moreover, the minimum inhibitory concentration (MIC) against Klebsiella pneumoniae [10] and against Klebsiella pneumoniae [11] was above 32 µg/mL each time.
With `COCCOc1c2c(c(O)c3cc(CN4CCC4)ccc13)C(=O)C1=C(O)[C@]3(O)C(=O)C(C(N)=O)=C(O)[C@@H](N(C)C)[C@@H]3C[C@@H]1C2`, the MIC is 0.25 µg/mL (≈ 0.411 µM) in the experiment on Staphylococcus aureus [1]; 2 µg/mL (≈ 3.29 µM) in the experiment with Staphylococcus aureus [2]; 0.5 µg/mL (≈ 0.823 µM) against Staphylococcus aureus [3]; 0.5 µg/mL (≈ 0.823 µM) against Enterococcus faecalis [4]; 2 µg/mL (≈ 3.29 µM) in the experiment on Enterococcus faecalis [5]; 0.0313 µg/mL (≈ 0.0515 µM) with Streptococcus pneumoniae [6]. Moreover, the MIC was 0.25 µg/mL (≈ 0.411 µM) against Streptococcus pneumoniae [7]; 2 µg/mL (≈ 3.29 µM) in the experiment with Escherichia coli [8]; 32 µg/mL (≈ 52.7 µM) against Escherichia coli [9]; 4 µg/mL (≈ 6.58 µM) against Acinetobacter baumannii; above 32 µg/mL in the experiment with Pseudomonas aeruginosa; 8 µg/mL (≈ 13.2 µM) with Enterobacter cloacae. Moreover, the MIC against Klebsiella pneumoniae [10] is 8 µg/mL (≈ 13.2 µM); against Klebsiella pneumoniae [11] it was above 32 µg/mL.
`CNCc1ccc2cc3c(c(O)c2c1)C(=O)C1=C(O)[C@]2(O)C(=O)C(C(N)=O)=C(O)[C@@H](N(C)C)[C@@H]2C[C@@H]1C3`: the minimal inhibitory concentration (MIC) was determined as 0.5 µg/mL (≈ 0.985 µM) in the experiment with Staphylococcus aureus [1]; 4 µg/mL (≈ 7.88 µM) in the experiment on Staphylococcus aureus [2]; 1 µg/mL (≈ 1.97 µM) in the experiment with Staphylococcus aureus [3]; 0.5 µg/mL (≈ 0.985 µM) in the experiment with Enterococcus faecalis [4]; 4 µg/mL (≈ 7.88 µM) in the experiment with Enterococcus faecalis [5]; 0.0625 µg/mL (≈ 0.123 µM) in the experiment with Streptococcus pneumoniae [6]. The MIC with Streptococcus pneumoniae [7] was determined as 1 µg/mL (≈ 1.97 µM); in the experiment with Escherichia coli [8] it was 1 µg/mL (≈ 1.97 µM); against Escherichia coli [9], 16 µg/mL (≈ 31.5 µM); with Acinetobacter baumannii, 4 µg/mL (≈ 7.88 µM); in the experiment on Pseudomonas aeruginosa, 16 µg/mL (≈ 31.5 µM); with Enterobacter cloacae, 2 µg/mL (≈ 3.94 µM). In addition, the minimum inhibitory concentration (MIC) against Klebsiella pneumoniae [10] stood at 4 µg/mL (≈ 7.88 µM); in the experiment on Klebsiella pneumoniae [11], 8 µg/mL (≈ 15.8 µM).
As to `CCCNCc1ccc2cc3c(c(O)c2c1)C(=O)C1=C(O)[C@]2(O)C(=O)C(C(N)=O)=C(O)[C@@H](N(C)C)[C@@H]2C[C@@H]1C3`, the MIC against Staphylococcus aureus [1] was found to be 0.5 µg/mL (≈ 0.934 µM); against Staphylococcus aureus [2], 2 µg/mL (≈ 3.73 µM); against Staphylococcus aureus [3] it was 0.25 µg/mL (≈ 0.467 µM); against Enterococcus faecalis [4] it was 0.5 µg/mL (≈ 0.934 µM); with Enterococcus faecalis [5], 4 µg/mL (≈ 7.47 µM); against Streptococcus pneumoniae [6] it was 0.0156 µg/mL (≈ 0.0291 µM). The MIC turned out to be 0.25 µg/mL (≈ 0.467 µM) against Streptococcus pneumoniae [7]; 1 µg/mL (≈ 1.87 µM) in the experiment on Escherichia coli [8]; 4 µg/mL (≈ 7.47 µM) in the experiment with Escherichia coli [9]; 1 µg/mL (≈ 1.87 µM) against Acinetobacter baumannii; 32 µg/mL (≈ 59.7 µM) with Pseudomonas aeruginosa; 2 µg/mL (≈ 3.73 µM) in the experiment on Enterobacter cloacae. For the same compound, the MIC with Klebsiella pneumoniae [10] amounted to 2 µg/mL (≈ 3.73 µM); with Klebsiella pneumoniae [11], 4 µg/mL (≈ 7.47 µM).
Consider `CN(Cc1ccc2cc3c(c(O)c2c1)C(=O)C1=C(O)[C@]2(O)C(=O)C(C(N)=O)=C(O)[C@@H](N(C)C)[C@@H]2C[C@@H]1C3)c1ccccc1`, for which the MIC came to 1 µg/mL (≈ 1.71 µM) in the experiment on Staphylococcus aureus [1]; 8 µg/mL (≈ 13.7 µM) in the experiment with Staphylococcus aureus [2]; 1 µg/mL (≈ 1.71 µM) against Staphylococcus aureus [3]; 4 µg/mL (≈ 6.85 µM) with Enterococcus faecalis [4]; 4 µg/mL (≈ 6.85 µM) with Enterococcus faecalis [5]; 2 µg/mL (≈ 3.43 µM) against Streptococcus pneumoniae [6]. Further, the MIC was 2 µg/mL (≈ 3.43 µM) against Streptococcus pneumoniae [7]; above 32 µg/mL with Escherichia coli [8]; above 32 µg/mL in the experiment with Escherichia coli [9]; above 32 µg/mL in the experiment on Acinetobacter baumannii; above 32 µg/mL in the experiment with Pseudomonas aeruginosa; above 32 µg/mL in the experiment with Enterobacter cloacae. The MIC with Klebsiella pneumoniae [10] and with Klebsiella pneumoniae [11] was above 32 µg/mL in each case.

As usually defined, the MIC is the smallest concentration in the dilution series that meets the test's criterion for growth inhibition. A higher MIC goes with a less susceptible organism.
